Results reported in ChEMBL document CHEMBL1255510, “Discovery of a class of calcium sensing receptor positive allosteric modulators; 1-(benzothiazol-2-yl)-1-phenylethanols” (Bioorg Med Chem Lett, 2010).
pEC50: −log10 of the molar value. Structures can show the parent of a compound that is named as a salt. Active and inactive are the calls of the source. The rule behind the calls is not given here.

Experiments:
[1] = target: T1, Extracellular calcium-sensing receptor (Homo sapiens, UniProt P41180); assay: Positive allosteric modulation of calcium sensing receptor by cell based assay; format: functional
T1 sequence (P41180 whole entry): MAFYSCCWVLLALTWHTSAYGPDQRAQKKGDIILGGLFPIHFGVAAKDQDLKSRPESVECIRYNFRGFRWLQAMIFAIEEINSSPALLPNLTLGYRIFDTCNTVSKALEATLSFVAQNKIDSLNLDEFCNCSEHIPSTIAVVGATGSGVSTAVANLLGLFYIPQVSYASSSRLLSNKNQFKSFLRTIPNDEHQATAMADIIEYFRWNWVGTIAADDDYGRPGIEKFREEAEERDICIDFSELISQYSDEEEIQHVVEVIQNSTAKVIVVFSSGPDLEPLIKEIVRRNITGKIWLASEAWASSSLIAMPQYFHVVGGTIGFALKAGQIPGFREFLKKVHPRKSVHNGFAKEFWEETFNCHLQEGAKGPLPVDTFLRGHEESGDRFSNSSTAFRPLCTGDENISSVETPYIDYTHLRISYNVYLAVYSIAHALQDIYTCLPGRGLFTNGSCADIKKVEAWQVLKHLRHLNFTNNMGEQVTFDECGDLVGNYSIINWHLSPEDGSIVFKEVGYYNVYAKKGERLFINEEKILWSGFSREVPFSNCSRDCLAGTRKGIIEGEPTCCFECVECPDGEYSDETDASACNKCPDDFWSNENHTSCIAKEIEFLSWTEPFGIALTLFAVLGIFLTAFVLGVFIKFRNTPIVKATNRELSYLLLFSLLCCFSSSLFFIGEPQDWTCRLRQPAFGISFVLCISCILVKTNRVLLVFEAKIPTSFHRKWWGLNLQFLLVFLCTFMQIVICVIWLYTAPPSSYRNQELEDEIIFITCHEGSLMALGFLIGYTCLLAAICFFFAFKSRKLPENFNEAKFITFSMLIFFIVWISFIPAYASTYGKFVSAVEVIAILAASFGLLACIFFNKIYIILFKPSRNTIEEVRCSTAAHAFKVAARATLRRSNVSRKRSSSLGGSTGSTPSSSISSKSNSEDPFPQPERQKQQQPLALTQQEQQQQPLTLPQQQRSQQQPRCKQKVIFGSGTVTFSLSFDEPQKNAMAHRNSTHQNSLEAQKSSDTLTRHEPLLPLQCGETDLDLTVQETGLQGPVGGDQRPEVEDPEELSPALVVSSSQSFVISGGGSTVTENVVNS
How it was run: (§1)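 R-SAT cell-based functional assay; cells kept in DMEM with 0.8 mM MgCl2 and 1.6 mM CaCl2 to raise sensitivity. Means of at least three independent experiments, standard deviation reported.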

[2] = target: T2, Extracellular calcium-sensing receptor (Homo sapiens) (UniProt P41180); assay: Positive allosteric modulation of calcium sensing receptor by cell based assay relative to control; format: functional; how it was run: as §1
T2 sequence (whole entry): T1 sequence (P41180 whole entry)

[3] = Intrinsic clearance in human liver microsomes; format: ADME, Microsome
[4] = target: T2, Extracellular calcium-sensing receptor (Homo sapiens); assay: Positive allosteric modulation of calcium sensing receptor at 10 nM by cell based assay; format: functional
[5] = target: T2, Extracellular calcium-sensing receptor (Homo sapiens); assay: Positive allosteric modulation of calcium sensing receptor at 10 nM by cell based assay relative to control; format: functional
[6] = target: T2, Extracellular calcium-sensing receptor (Homo sapiens); assay: Positive allosteric modulation of calcium sensing receptor by phosphatidyl inositol hydrolysis assay; format: functional
Rattus norvegicus = assay: Reduction of parathyroid hormone level in Sprague-Dawley rat at up to 10 mg/kg, sc after 1 hr by ELISA; format: functional, organism-based; parameters: dose 10 mg/kg
How it was run: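 Male Sprague–Dawley rats dosed subcutaneously; blood sampled 1 h post-dose and plasma PTH measured by ELISA.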

Homo sapiens = organism: Homo sapiens; assay: Activation of human GABAB receptor
[7] = target: T3, Parathyroid hormone/parathyroid hormone-related peptide receptor (Homo sapiens) (UniProt Q03431); assay: Activation of human PTH1 receptor
T3 sequence (whole entry): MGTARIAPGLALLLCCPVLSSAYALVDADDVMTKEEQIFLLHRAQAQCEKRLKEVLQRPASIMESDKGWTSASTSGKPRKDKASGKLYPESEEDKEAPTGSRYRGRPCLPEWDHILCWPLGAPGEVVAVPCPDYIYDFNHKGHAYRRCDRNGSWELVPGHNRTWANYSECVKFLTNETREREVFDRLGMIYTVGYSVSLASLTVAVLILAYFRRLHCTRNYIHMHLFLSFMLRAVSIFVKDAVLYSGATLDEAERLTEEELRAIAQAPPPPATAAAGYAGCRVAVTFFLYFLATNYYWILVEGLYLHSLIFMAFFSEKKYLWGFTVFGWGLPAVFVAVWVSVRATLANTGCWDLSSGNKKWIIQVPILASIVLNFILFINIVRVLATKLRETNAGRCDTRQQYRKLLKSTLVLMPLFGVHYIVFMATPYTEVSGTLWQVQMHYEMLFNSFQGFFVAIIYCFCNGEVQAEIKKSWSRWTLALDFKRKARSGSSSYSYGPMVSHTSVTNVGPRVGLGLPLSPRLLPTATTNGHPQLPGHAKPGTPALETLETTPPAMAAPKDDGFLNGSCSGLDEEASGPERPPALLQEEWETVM

Row | Compound | pEC50 [1] | Efficacy [2] | other results
1 | COc1ccccc1C(C)(O)c1nc2ccccc2s1 (stereo not given) | 5.40 | 26% | –
2 | Cc1ccccc1C(C)(O)c1nc2ccccc2s1 (stereo not given) | 6.60 | 72% | –
3 | OC(c1ccccc1)(c1ccc(Cl)c(Cl)c1)c1nc2ccccc2s1 (stereo not given) | – | – | Activity [4]: inactive; Activity [5]: inactive
4 | CC(O)(c1ccc(Cl)cc1)c1nc2ccccc2s1 (stereo not given) | 6.40 | 68% | microsomal CLint [3]: > 200 µL/min/mg
5 | C=C(c1nc2ccccc2s1)c1ccc(C)cc1C | – | – | Activity [4]: inactive; Activity [5]: inactive
6 | Cc1ccc(C(O)c2nc3ccccc3s2)c(C)c1 (stereo not given) | – | – | Activity [4]: inactive; Activity [5]: inactive
7 | CC(O)(c1ccc2ccccc2c1)c1nc2ccccc2s1 (stereo not given) | 6.20 | 53% | –
8 | Cc1cc(C)c2c(c1)C(O)(c1nc3ccccc3s1)CCC2 (stereo not given) | 6.50 | 81% | –
9 | Cc1ccc(C(C)c2nc3ccccc3s2)c(C)c1 (stereo not given) | 5.60 | 88% | –

Further lines, with some results ahead:

Row | pEC50 [1] | Efficacy [2] | Compound | other results
10 | 7.00 | 82% | CC(O)(c1nc2ccccc2s1)c1ccc(Cl)cc1Cl (stereo not given) | microsomal CLint [3]: 66 µL/min/mg
11 | 6.70 | 76% | Cc1ccc(C(O)(c2nc3ccccc3s2)C2CC2)c(C)c1 (stereo not given) | –
12 | 6.80 | 62% | Cc1cc(C(C)(O)c2nc3ccccc3s2)ccc1F (stereo not given) | –
13 | 7.50 | 94% | Cc1cc(Cl)ccc1C(C)(O)c1nc2ccccc2s1 (stereo not given) | –
14 | 7.70 | 115% | C[C@@H](NCCCc1cccc(C(F)(F)F)c1)c1cccc2ccccc12 [CINACALCET HYDROCHLORIDE] | –
15 | 7.10 | 79% | Cc1ccc([C@@](C)(O)c2nc3ccccc3s2)c(C)c1 | Activity [6]: Active
16 | 8.00 | 83% | Cc1ccc([C@](C)(O)c2nc3ccccc3s2)c(C)c1 | Activity [6]: Active
17 | 7.60 | 91% | Cc1ccc(C(C)(O)c2nc3ccccc3s2)c(C)c1 (stereo not given) | Activity (Rattus norvegicus): Active; Activity (Homo sapiens): inactive; Activity [6]: Active; microsomal CLint [3]: 396 µL/min/mg; Activity [7]: inactive
18 | 7.00 | 62% | CC(O)(c1ccc(Cl)c(Cl)c1)c1nc2ccccc2s1 (stereo not given) | –
